Laboratory results published in ChEMBL document CHEMBL1126662, “Synthesis and use of the n-bromododecane-1,12-diols as conformational probes for general anesthetic target sites” (J Med Chem, 1993).
pEC50, pKi: −log10 of the molar value. Converted amounts (≈) assume the structure as drawn.

Legend:
[1] = Inhibition constant for firefly luciferase was evaluated; set-up: species or system Lampyridae
Outline: (§1)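 Luciferase purified from Photinus pyralis lanterns by affinity chromatography; light-emission assay at 25 ± 1 °C with 2 mM ATP, competitive versus luciferin. Diols added in ethanol (final 23 mM, also in controls). Triplicate activities at ~5 diol levels each paired with control; Ki by weighted least squares from ~15 estimates; EC50 = 2Ki at luciferin Km.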

[2] = Concentration which inhibits luciferase activity by 50% when the luciferon concentration is at its Km; set-up: species or system Lampyridae; outline: as §1
[3] = Concentration which anesthetizes 50% of a population of Rana temporaria tadpoles at 20 degrees Centigrade; format: functional, frog
Outline: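 Rana temporaria tadpoles (20–25 mm) at 20 ± 1 °C, six per beaker in 7–10 beakers of tap water with graded diol. Endpoint: no reflex to gentle glass-rod tap on side or snout, tested every 15 min up to 2 h; Waud dose–response analysis. Convulsing tadpoles excluded.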

[4] = Headecane/water partition coefficient expressed as the equilibrium ratio of the molar concentration in n-hexadecane to that in the buffer; format: physicochemical
Outline: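 Molar partition between n-hexadecane and pH 7.8 glycylglycine/MgSO4 buffer at 25 ± 1 °C; aqueous diol measured by luciferase method; at least five independent determinations per diol; mean ± SE.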

[5] = Aqueous solubility in 25 mM N-glycyl-glycine and 10 mM MgSO4 (pH 7.8); format: physicochemical; settings: 25 mM N-glycyl-glycine and 10 mM MgSO4 buffer, read-out: S
Outline: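 Diol solubility measured at 25 ± 1 °C in pH 7.8 buffer (25 mM N-glycylglycine, 10 mM MgSO4), a modified Curry method; dissolved diol quantified by inhibition of firefly luciferase. Values mean ± SE.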

| Structure (SMILES) | pKi [1] | pEC50 [2] | pEC50 [3] | Khd [4] | solubility [5] [µM] |
| --- | --- | --- | --- | --- | --- |
| OCCCCCCC(Br)CCCCCO (stereo not given) | 4.84 | 4.53 | 4.01 | 0.32 | 2260 (≈ 636 µg/mL) |
| OCCCCCCCCCC(Br)CCO (stereo not given) | 6.06 | 5.76 | 4.25 | 3.1 | 800 (≈ 225 µg/mL) |
| OCCCCCCCC(Br)CCCCO (stereo not given) | 5.43 | 5.13 | 4.54 | 0.9 | 2340 (≈ 658 µg/mL) |
| OCCCCCCCCCCC(Br)CO (stereo not given) | 6.36 | 6.06 | 4.47 | 13 | 725 (≈ 204 µg/mL) |
| OCCCCCCCCCCCCO | 6.11 | 5.81 | 4.41 | 4.7 | 95 (≈ 19.2 µg/mL) |
